From BindingDB's records for doi:10.1016/j.bmcl.2007.10.100 (Columbia University, 2008)
Peptide text beside a SMILES is read from it. * marks the point of attachment. Cbz = O=C(OCc1ccccc1)*

Key:
[1] = Induction of human IkappaBalpha stabilization in OCI-Ly3 cells by green light emiting IkappaBalpha-fused luciferase reporter gene assay
Transcription factor p65 = Transcription factor p65 (Human, UniProt Q04206); assay: Inhibition of TNF-alpha-stimulated human NF-kappaB p65 RelA subunit nuclear translocation in HUVEC
Method in brief: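 HUVEC (fewer than 8 passages) were seeded at 3,000 cells/well. Compounds were added in 8-point series, either from 10 µM final in media with 0.33% DMSO diluted 1:3, or from 8 µM diluted 1:2. After 3.5 h with compound, cells were stimulated with […] for 30 min. Cells were then fixed, permeabilized, stained with Hoechst and with anti-p65 plus an Alexa 647 secondary, and imaged automatically. IC50 is from curve fitting of one experiment run in triplicate, with BAY 11-7082 as the positive control.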

[2] = Induction of human IkappaBalpha stabilization in OCI-Ly3 cells assessed as ratio of green light emiting IkappaBalpha-fused luciferase expression to red light emiting native luciferase expression

Sequence of Transcription factor p65 (Q04206 whole entry): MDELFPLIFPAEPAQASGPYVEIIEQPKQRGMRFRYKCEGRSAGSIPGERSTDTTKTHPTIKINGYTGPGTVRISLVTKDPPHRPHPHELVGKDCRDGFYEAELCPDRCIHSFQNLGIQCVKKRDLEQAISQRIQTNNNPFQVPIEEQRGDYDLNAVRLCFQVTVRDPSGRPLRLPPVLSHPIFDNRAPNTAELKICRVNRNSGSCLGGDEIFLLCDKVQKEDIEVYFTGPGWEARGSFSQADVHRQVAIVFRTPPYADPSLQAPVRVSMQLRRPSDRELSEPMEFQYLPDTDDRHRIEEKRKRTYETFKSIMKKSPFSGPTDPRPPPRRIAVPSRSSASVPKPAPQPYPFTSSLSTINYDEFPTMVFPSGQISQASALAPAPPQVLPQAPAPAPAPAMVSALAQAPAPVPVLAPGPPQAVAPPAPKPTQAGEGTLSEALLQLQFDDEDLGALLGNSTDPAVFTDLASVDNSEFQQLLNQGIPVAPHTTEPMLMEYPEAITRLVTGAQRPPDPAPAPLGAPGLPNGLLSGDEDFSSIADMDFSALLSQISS

EC50 [1] [µM]	IC50 (Transcription factor p65) [µM]	EC50 [2] [µM]	SMILES
3.7	2.5	3.4	COc1ccc2c(c1)-c1ccc3ccc(C)nc3c1NS2(=O)=O
5.9	1.1	6.8	O=S(=O)(Nc1cccc2cccnc12)c1ccc(Br)s1
0.5	0.6	0.8	Cc1ccc2c(c1)-c1ccc3cccnc3c1NS2(=O)=O
8	10	11	Cc1ccc2ccc3c(c2n1)NS(=O)(=O)c1ccc(O)cc1-3
> 10	–	> 57	COc1cc(NS(=O)(=O)c2ccc(C)cc2[N+](=O)[O-])c2nc(C)ccc2c1
2.7	1.3	2.7	O=S(=O)(Nc1cccc2cccnc12)c1ccc(Cl)s1
7	–	10	Cc1cnc2c3c(ccc2c1)-c1ccccc1S(=O)(=O)N3
10	1.1	3.6	Cc1ccc2cccc(NS(=O)(=O)c3ccc(C(F)(F)F)cc3[N+](=O)[O-])c2n1
6.1	1.4	6.4	Cc1ccc2cccc(NS(=O)(=O)c3ccc(Br)s3)c2n1
0.7	1	1	O=S1(=O)Nc2c(ccc3cccnc23)-c2cc(C(F)(F)F)ccc21
1.3	1	1.4	COc1ccc2c(c1)-c1ccc3cccnc3c1NS2(=O)=O
1.4	1	2.1	Cc1ccc2cccc(NS(=O)(=O)c3ccc(Cl)s3)c2n1
–	1	–	COc1ccc(S(=O)(=O)Nc2cccc3ccc(C)nc23)c([N+](=O)[O-])c1
3.6	3.7	20	O=[N+]([O-])c1cc(C(F)(F)F)ccc1S(=O)(=O)Nc1cccc2cccnc12
11	3.2	12	O=[N+]([O-])c1ccccc1S(=O)(=O)Nc1cccc2cccnc12 [2-nitro-N-quinolin-8-yl-benzenesulfonamide]
6.5	1.5	17	O=[N+]([O-])c1ccc(S(=O)(=O)Nc2cccc3cccnc23)cc1
–	2.5	–	COc1cnc2c3c(ccc2c1)-c1ccccc1S(=O)(=O)N3
6.8	3.8	8	Cc1ccc2cccc(NS(=O)(=O)c3ccccc3[N+](=O)[O-])c2n1
6	0.9	13	Cc1ccc2cccc(NS(=O)(=O)c3cccc([N+](=O)[O-])c3)c2n1
5.3	3.6	9	O=S(=O)(Nc1cccc2cccnc12)c1cccs1
4	1	4	COc1cc(NS(=O)(=O)c2ccc(C)cc2N)c2ncccc2c1

The next lines start with the compound.

SMILES	EC50 [1] [µM]	IC50 (Transcription factor p65) [µM]	EC50 [2] [µM]
O=S(=O)(Nc1cccc2cccnc12)c1ccccc1 [N-(quinolin-8-yl)benzenesulfonamide]	17	> 10	20
Cc1ccc2ccc3c(c2n1)NS(=O)(=O)c1ccc(C(F)(F)F)cc1-3	8.9	1.2	7.2
COc1cc(NS(=O)(=O)c2ccc(C)cc2[N+](=O)[O-])c2ncccc2c1	6.8	2.1	7.6
Cc1ccc([N+](=O)[O-])cc1S(=O)(=O)Nc1cccc2cccnc12	1	1.6	> 10
Cc1ccc2cccc(NS(=O)(=O)c3ccccc3N)c2n1	8	2.8	8
O=S1(=O)Nc2c(ccc3cccnc23)-c2ccccc21 [5H-quinolino[8,7-c][1,2]benzothiazine 6,6-dioxide]	2.2	1	2.6
COc1cc(NS(=O)(=O)c2ccc(C)cc2N)c2nc(C)ccc2c1	9.4	–	3
CC(C)C[C@@H](C=O)NC(=O)[C@H](CC(C)C)NC(=O)[C@H](CC(C)C)NC(=O)OCc1ccccc1 [{1-[(S)-(S)-1-((S)-1-Formyl-3-methyl-butylcarbamoyl)-3-methyl-butylcarbamoyl]-3-methyl-butyl}-carbamic acid benzyl ester] (Cbz-Leu-Leu-Leu-aldehyde)	1	–	5.2
COc1cc(NS(=O)(=O)c2ccc(C)cc2)c2nc(C)ccc2c1	20	> 10	20
O=S1(=O)Nc2c(ccc3cccnc23)-c2cc(Cl)ccc21	1.1	1.1	11
Nc1ccccc1S(=O)(=O)Nc1cccc2cccnc12	11	2	8.5
Cc1ccc(S(=O)(=O)/C=C/C#N)cc1 [BAY-11-7082]	–	3	–
Cc1ccc2cccc(NS(=O)(=O)c3cc([N+](=O)[O-])ccc3C)c2n1	> 20	–	> 57
COc1cc2ccc(C)nc2c2c1-c1cc(C)ccc1S(=O)(=O)N2	1.4	0.9	2.3
COc1cc2cccnc2c2c1-c1cc(C)ccc1S(=O)(=O)N2	1.3	1.2	1.6
O=S1(=O)Nc2c(ccc3cccnc23)-c2cc(F)ccc21	4.1	1.7	12
